The target of data set [1] is Macrophage colony-stimulating factor 1 receptor (Homo sapiens, UniProt P07333). In words: Inhibition of recombinant CSF1R (unknown origin) using poly (Glu, Tyr)4:1 as substrate measured after 1 hr by ELISA.
The next data set relates to Mus musculus. As to the kind of experiment: Antiinflammatory activity in BALB/c mouse assessed as reduction in LPS-induced TNFalpha production at 20 to 40 mg/kg, po pretreated for 4 hrs followed by LPS-stimulation and measured after 1.5 hrs by ELISA. Format: functional, organism-based. A digest of the protocol: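 Female BALB/c mice, 8 weeks old, n = 6 per group, dosed orally at 20 or 40 mg/kg in 0.5% CMC-Na/0.25% Tween-80 4 h before ip LPS 5 mg/kg. Orbital-sinus blood was taken at 1.5 h (TNF-α) and 3 h (IL-6). Serum cytokines measured by ELISA. Mean ± SEM, one-way ANOVA with Dunnett's test.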

Data set [2] deals with Vascular endothelial growth factor receptor 2 (Homo sapiens) (UniProt P35968). In words: Inhibition of recombinant human VEGFR2 (D1-7) expressed in Spodoptera frugiperda insect cells at 1000 nM using poly (Glu, Tyr)4:1 as substrate measured after 1 hr by ELISA relative to control. A digest of the protocol: (§1)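 ELISA kinase assay: recombinant kinase added to wells precoated with poly(Glu,Tyr)4:1 and incubated with compound in reaction buffer containing 5 μM ATP, 37 °C for 1 h; wells then washed before antibody detection.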
Chain of Vascular endothelial growth factor receptor 2 (Homo sapiens) (P35968 whole entry): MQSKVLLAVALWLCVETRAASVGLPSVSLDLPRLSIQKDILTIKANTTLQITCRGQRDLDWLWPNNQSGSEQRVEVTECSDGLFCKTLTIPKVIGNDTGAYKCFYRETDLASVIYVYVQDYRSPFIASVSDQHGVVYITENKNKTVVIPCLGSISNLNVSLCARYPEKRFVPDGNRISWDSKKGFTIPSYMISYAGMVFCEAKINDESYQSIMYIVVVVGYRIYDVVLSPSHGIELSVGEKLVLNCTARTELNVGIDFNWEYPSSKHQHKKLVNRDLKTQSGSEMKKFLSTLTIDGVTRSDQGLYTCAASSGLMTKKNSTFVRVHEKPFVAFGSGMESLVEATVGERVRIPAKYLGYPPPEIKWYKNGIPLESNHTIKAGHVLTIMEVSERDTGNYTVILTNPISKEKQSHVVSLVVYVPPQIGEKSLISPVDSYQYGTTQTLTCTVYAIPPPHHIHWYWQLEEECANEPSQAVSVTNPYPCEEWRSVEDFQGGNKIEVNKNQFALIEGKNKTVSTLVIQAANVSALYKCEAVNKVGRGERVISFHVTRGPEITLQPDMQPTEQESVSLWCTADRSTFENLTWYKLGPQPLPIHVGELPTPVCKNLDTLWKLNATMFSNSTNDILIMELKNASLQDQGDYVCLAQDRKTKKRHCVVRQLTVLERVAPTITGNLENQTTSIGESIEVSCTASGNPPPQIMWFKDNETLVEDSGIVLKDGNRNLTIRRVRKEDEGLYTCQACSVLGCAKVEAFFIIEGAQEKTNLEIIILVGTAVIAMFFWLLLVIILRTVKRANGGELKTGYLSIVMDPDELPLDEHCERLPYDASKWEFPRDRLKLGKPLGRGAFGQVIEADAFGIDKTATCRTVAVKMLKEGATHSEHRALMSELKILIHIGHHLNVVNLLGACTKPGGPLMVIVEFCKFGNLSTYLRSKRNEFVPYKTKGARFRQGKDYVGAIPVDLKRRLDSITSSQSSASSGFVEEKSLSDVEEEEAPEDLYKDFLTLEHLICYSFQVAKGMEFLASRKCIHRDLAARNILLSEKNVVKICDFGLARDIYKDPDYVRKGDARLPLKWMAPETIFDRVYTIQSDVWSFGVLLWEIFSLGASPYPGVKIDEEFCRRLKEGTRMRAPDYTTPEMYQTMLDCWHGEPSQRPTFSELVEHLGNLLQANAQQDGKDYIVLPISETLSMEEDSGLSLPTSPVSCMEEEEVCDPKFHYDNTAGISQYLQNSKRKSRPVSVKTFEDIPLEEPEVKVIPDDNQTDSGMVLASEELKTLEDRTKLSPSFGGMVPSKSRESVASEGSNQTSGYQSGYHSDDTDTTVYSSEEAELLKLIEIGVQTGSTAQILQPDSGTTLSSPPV
On the technique in general: In an ELISA, binding on a coated surface is turned into a signal by an enzyme label.

The target in data set [3] is Epidermal growth factor receptor (Homo sapiens) (UniProt P00533). In words: Inhibition of recombinant human N-terminal GST-tagged EGFR (696 to end residues) expressed in baculovirus infected Sf21 insect cells at 1000 nM using poly (Glu, Tyr)4:1 as substrate measured after 1 hr by ELISA relative to control. A digest of the protocol: (§2)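 Recombinant kinase was incubated with compound in reaction buffer containing 5 μM ATP, in wells precoated with poly(Glu,Tyr) 4:1, for 1 h at 37 °C. Phosphorylation was detected by ELISA.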
Chain of Epidermal growth factor receptor (Homo sapiens) (P00533 whole entry): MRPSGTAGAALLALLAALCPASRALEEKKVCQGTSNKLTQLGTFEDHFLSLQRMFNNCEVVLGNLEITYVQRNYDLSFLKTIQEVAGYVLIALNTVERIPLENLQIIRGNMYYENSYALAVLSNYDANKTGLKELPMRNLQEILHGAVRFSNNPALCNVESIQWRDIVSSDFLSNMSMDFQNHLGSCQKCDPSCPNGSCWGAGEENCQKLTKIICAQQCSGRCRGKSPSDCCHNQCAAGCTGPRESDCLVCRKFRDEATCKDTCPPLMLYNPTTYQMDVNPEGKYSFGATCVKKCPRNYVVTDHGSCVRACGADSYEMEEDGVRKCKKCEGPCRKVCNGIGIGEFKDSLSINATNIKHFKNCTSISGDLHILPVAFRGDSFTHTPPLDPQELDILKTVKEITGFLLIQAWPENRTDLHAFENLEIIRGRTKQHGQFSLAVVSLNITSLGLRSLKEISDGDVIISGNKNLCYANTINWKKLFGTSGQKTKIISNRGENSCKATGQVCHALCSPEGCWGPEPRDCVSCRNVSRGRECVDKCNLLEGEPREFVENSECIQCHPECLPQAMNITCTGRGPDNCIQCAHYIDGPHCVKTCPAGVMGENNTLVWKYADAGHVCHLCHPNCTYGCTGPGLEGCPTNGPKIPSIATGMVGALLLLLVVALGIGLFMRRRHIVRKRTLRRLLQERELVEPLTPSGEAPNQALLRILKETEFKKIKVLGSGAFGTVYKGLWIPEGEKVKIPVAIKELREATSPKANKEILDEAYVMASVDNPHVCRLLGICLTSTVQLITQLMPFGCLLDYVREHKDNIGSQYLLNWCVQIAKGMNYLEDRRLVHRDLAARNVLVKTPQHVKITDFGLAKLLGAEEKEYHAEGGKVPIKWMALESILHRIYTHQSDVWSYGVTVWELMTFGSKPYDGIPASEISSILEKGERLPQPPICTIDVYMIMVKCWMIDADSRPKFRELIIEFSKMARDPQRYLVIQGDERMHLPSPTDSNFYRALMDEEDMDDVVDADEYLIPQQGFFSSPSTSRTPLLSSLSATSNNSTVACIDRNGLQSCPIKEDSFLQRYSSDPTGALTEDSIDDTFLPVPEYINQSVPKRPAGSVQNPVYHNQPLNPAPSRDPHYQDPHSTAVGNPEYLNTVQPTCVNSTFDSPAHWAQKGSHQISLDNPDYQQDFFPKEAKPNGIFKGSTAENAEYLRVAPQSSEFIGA

The target in data set [4] is Ephrin type-A receptor 2 (Homo sapiens) (UniProt P29317). As to the kind of experiment: Inhibition of recombinant human N-terminal His6-tagged EphA2 (596 to 900 residues) expressed in baculovirus infected Sf21 insect cells at 1000 nM using poly (Glu, Tyr)4:1 as substrate measured after 1 hr by ELISA relative to control. A digest of the protocol:
as §2

For data set [5], the target named is Insulin-like growth factor 1 receptor (Homo sapiens) (UniProt P08069). In words: Inhibition of recombinant human N-terminal His6-tagged IGF1R (959 to end residues) expressed in baculovirus infected Sf21 insect cells at 1000 nM using poly (Glu, Tyr)4:1 as substrate measured after 1 hr by ELISA relative to control. A digest of the protocol:
as §1

Data set [6] concerns the target Fibroblast growth factor receptor 1 (Homo sapiens, UniProt P11362). As to the kind of experiment: Inhibition of recombinant human N-terminal GST-tagged FGFR1 (456 to 765 residues) expressed in baculovirus infected Sf21 insect cells at 1000 nM using poly (Glu, Tyr)4:1 as substrate measured after 1 hr by ELISA relative to control. A digest of the protocol:
as §2

Data set [7] concerns the target Vascular endothelial growth factor receptor 2 (Homo sapiens) (UniProt P35968). In words: Inhibition of recombinant human VEGFR2 (D1-7) expressed in Spodoptera frugiperda insect cells at 100 nM using poly (Glu, Tyr)4:1 as substrate measured after 1 hr by ELISA relative to control. A digest of the protocol:
as §1

Another data set concerns the target FLT3 (Homo sapiens, UniProt P36888). In words: Inhibition of recombinant human N-terminal GST-tagged FLT3 (564 to end residues) expressed in Sf21 insect cells at 100 nM using poly (Glu, Tyr)4:1 as substrate measured after 1 hr by ELISA relative to control. Particulars: probe poly (Glu, Tyr)4:1. A digest of the protocol:
as §2

Data set [8] concerns the target Tyrosine-protein kinase ABL1 (Homo sapiens) (UniProt P00519). In words: Inhibition of recombinant human N-terminal His6-tagged Abl (27 to end residues) expressed in baculovirus infected Sf21 insect cells at 100 nM using poly (Glu, Tyr)4:1 as substrate measured after 1 hr by ELISA relative to control. A digest of the protocol:
as §2

Data set [9] addresses Fibroblast growth factor receptor 2 (Homo sapiens, UniProt P21802). As to the kind of experiment: Inhibition of recombinant human N-terminal His6-tagged FGFR2 (456 to 770 residues) expressed in baculovirus infected Sf21 insect cells at 100 nM using poly (Glu, Tyr)4:1 as substrate measured after 1 hr by ELISA relative to control. A digest of the protocol: as §2
Data set [10] addresses Platelet-derived growth factor receptor beta (Homo sapiens) (UniProt P09619). In words: Inhibition of recombinant human N-terminal His6-tagged PDGFRbeta (557 to end residues) expressed in baculovirus infected Sf21 insect cells at 10 nM using poly (Glu, Tyr)4:1 as substrate measured after 1 hr by ELISA relative to control. A digest of the protocol: as §1
The nature of data set [11]: Cmax in Sprague-Dawley rat at 5 mg/kg, po administered via gavage by LC-MS/MS analysis. Format: ADME, organism-based. Set-up: dose 5 mg/kg, route oral. The conditions noted are these: in vivo. A digest of the protocol: (§3)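 Male SD rats (200 ± 20 g) were fasted 12 h with free access to water, n = 3 per group. One group received 2 mg/kg iv in DMSO/EtOH/PEG300/saline (5/5/40/50). The other received 5 mg/kg by oral gavage in DMSO/HPMC (5/95). Femoral-vein plasma was taken at 15–1440 min, methanol-precipitated with internal standard, and measured by LC–MS/MS. Noncompartmental analysis; AUC by trapezoidal method.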

The test system of data set [12] is RAW264.7. In words: Antiinflammatory activity in mouse RAW264.7 cells assessed as reduction in LPS-induced TNFalpha release measured after 24 hrs by ELISA. Particulars: RAW264.7, 24 h. Format: functional, cell-based. A digest of the protocol:
(§4)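 RAW264.7 cells in DMEM with 10% FBS and 0.125% DMSO were incubated with compound, then primed with LPS 1 μg/mL for 24 h. Supernatant TNF-α and IL-6 measured by mouse ELISA. IC50 from log(inhibitor) versus normalized response nonlinear fit.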

For data set [13], the system named is RAW264.7. In words: Antiinflammatory activity in mouse RAW264.7 cells assessed as reduction in LPS-induced IL6 release measured after 24 hrs by ELISA. Format: functional, cell-based. Particulars: RAW264.7, 24 h. A digest of the protocol:
as §4

The nature of data set [14]: MRT (infinity) in Sprague-Dawley rat at 5 mg/kg, po administered via gavage by LC-MS/MS analysis. Particulars: in vivo. Format: ADME, organism-based. A digest of the protocol:
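Male SD rats (200 ± 20 g), fasted 12 h, n = 3; oral gavage 5 mg/kg in DMSO/HPMC (5/95). Femoral vein blood at 15–1440 min; plasma precipitated with methanol plus internal standard, LC–MS/MS; noncompartmental analysis, Tmax observed directly, MRT = AUMC/AUC.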

Data set [15] in a line: Oral bioavailability in Sprague-Dawley rat at 5 mg/kg administered via gavage by LC-MS/MS analysis. The conditions noted are these: in vivo. The data set is classed as ADME, organism-based. A digest of the protocol:
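Male SD rats (n = 3 per route), fasted 12 h; 5 mg/kg oral gavage (DMSO/HPMC 5/95) versus 2 mg/kg iv (DMSO/EtOH/PEG300/saline). Plasma sampled 15–1440 min, LC–MS/MS; F = AUC0–∞(oral)/AUC0–∞(iv) × dose(iv)/dose(oral) × 100%.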

Data set [16] can be described thus: Clearance in Sprague-Dawley rat at 2 mg/kg, iv administered […] by LC-MS/MS analysis. Format: ADME, organism-based. Particulars: in vivo. A digest of the protocol: as §3
For data set [17], the target named is Voltage-gated inwardly rectifying potassium channel KCNH2 (Homo sapiens, UniProt Q12809). In words: Inhibition of human ERG by Qpatch automatic patch-clamp assays. A general note: The patch-clamp technique gives a direct electrical read-out from membranes.

Active and inactive are the calls of the source. No cut-off for these calls is given here. Some results are limits rather than exact numbers.

Chain of FLT3 (P36888 whole entry): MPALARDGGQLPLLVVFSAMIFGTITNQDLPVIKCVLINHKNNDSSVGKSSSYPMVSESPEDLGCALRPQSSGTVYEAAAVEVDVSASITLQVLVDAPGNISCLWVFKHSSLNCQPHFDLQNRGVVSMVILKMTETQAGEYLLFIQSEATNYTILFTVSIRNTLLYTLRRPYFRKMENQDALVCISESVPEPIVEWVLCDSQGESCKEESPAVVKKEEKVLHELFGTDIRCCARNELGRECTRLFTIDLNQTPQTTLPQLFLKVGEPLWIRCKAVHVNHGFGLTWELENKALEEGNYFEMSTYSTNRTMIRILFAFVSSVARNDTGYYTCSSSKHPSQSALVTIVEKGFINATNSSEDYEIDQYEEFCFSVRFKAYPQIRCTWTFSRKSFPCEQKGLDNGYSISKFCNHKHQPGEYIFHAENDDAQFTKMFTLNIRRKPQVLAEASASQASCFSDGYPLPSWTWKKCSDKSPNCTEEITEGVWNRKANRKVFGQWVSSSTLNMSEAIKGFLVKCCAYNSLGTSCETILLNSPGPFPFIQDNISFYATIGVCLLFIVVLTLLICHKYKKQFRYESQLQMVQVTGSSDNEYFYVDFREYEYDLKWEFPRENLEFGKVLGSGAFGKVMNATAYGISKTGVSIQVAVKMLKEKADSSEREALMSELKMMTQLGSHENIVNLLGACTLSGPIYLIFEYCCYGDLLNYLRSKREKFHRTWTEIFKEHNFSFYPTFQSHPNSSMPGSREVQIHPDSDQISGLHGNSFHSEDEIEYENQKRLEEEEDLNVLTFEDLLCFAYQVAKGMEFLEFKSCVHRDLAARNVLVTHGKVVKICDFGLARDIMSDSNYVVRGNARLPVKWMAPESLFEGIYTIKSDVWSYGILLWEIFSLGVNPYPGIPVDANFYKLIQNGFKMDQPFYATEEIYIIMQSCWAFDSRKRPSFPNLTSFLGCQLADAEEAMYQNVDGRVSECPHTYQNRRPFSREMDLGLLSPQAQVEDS
Chain of Ephrin type-A receptor 2 (Homo sapiens) (P29317 whole entry, the tested form may be a part): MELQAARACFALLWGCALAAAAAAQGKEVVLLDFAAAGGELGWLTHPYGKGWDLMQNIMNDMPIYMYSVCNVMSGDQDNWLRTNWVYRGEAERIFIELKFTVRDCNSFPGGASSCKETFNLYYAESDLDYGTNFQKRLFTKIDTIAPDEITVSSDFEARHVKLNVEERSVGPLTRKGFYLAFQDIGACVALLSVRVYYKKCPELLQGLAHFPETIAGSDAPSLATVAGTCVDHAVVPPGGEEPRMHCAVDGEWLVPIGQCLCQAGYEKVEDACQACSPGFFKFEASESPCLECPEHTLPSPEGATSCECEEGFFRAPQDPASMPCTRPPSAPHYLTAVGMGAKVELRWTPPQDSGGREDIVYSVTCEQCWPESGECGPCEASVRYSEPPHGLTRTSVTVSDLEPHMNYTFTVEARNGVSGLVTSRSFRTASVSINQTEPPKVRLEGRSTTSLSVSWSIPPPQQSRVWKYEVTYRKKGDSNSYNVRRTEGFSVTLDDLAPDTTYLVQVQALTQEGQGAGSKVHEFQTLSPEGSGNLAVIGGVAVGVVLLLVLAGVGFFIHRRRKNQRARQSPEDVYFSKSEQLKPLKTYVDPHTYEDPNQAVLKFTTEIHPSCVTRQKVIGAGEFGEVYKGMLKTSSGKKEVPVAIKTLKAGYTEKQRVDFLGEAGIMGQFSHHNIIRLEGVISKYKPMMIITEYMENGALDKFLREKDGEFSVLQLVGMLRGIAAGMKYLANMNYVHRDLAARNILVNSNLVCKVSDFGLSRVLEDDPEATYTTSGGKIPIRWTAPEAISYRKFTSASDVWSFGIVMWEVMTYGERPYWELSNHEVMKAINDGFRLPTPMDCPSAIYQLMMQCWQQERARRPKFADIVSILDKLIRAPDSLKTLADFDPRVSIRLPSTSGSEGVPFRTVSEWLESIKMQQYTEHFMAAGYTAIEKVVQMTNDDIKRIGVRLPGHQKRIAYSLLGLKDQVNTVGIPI

For the compound `Cc1ccc(C(=O)Nc2ccc(Cl)cc2)cc1C#Cc1cc(-c2cnn(C)c2)cnc1N`, the IC50 in [1] was 0.7 nM; in the data set on RAW264.7 [12], 110 nM; with RAW264.7 [13], 130 nM; in [17], more than 40000 nM. Besides, the result in the data set on Mus musculus was Active. The inhibition in data set [2] came to 95.5%; in data set [3], 0%; in [4], 92.3%; in [5], 0%; in [6], 0%; in data set [7], 83.6%. Besides, the inhibition was 82.1% in [8], 16.2% in data set [9] and 14.7% in [10]. Further, the inhibition at 1 h, 0.1 µM at FLT3 stood at 0%. The maximum concentration (Cmax) in [11] came out at 166 ng/mL. In [14], this compound yielded an MRT inf of 5.42 h. The bioavailability in data set [15] worked out at 34.8%. The compound also yielded a clearance in data set [16] of 46 mL/min/kg.

For orientation: IC50 means the concentration that inhibits the measured activity by half. As a reminder, the inhibition is the relative decrease from the control value, in per cent. One may read the Cmax as the maximum level reached in the sampled fluid or tissue. Broadly, the MRT inf is a mean duration of stay, worked out from the concentration-time curve. Broadly, the bioavailability is dose-corrected exposure relative to a reference, in per cent. A high value points to good availability.

Values taken from ChEMBL document CHEMBL4321879, “Novel Class of Colony-Stimulating Factor 1 Receptor Kinase Inhibitors Based on an o-Aminopyridyl Alkynyl Scaffold as Potential Treatment for Inflammatory Disorders” (J Med Chem, 2020).
